Source: publication PMC7814465 (Cell reports, 2020)
One block for each molecule: values may come before it. Primed or numbered codes have the meaning given here. Ends that are not written are not given here. FITC′ = fluorescein isothiocyanate

Assays:
[1] = test system: NTRs (importins) from HeLa cytosol; test: Pull-down from HeLa cytosol with biotinylated DPR, NTRs; format: binding; details: immobilized biotinylated peptide, western blot
Procedure, shortened: (§1)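 It was cleared at 21,000 g, 4°C. Cytosol was incubated under physiological buffer conditions with biotinylated DPR peptides immobilized on ovalbumin-blocked streptavidin beads, and bound NTRs were detected by western blot.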

GST-GR25 / TDP-43 = test: Sedimentation of GST-GR25 with TDP-43 and NTRs; format: biochemical; details: anti-GST western blot, three independent experiments
Procedure, shortened: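 1 µM TDP-43-MBP-His was Tev-cleaved (20 µg/ml His-Tev, 60 min, 30°C) with or without equimolar GST-tagged DPR and/or NTRs. Samples were centrifuged 15 min at 21,000 g, 4°C. Equal volumes of supernatant and pellet were analysed by anti-GST western blot.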

TNPO1 (His-TNPO1) = test: SDD-AGE oligomer formation, TNPO1; format: biochemical; details: 10-fold molar excess: 2 μM importin, 20 μM TMR-DPR, pH 7.5, 200 mM NaCl, 1 h RT
Impα3 (His-Impα3) = test: SDD-AGE oligomer formation, Impα3; format: biochemical, rat; details: 10-fold molar excess: 2 μM importin, 20 μM TMR-DPR, pH 7.5, 200 mM NaCl, 1 h RT
[2] = test system: TDP-43 (TDP-43-Tev-MBP/MBP-Tev-TDP-43-GFP); test: TDP-43 condensate formation with DPRs, microscopy; format: biochemical; details: TMR-labeled DPR, equimolar (1x) or two-fold (2x), 2 μM TDP-43/TDP-43-GFP, Tev cleavage, 200 mM NaCl, pH 7.5
Procedure, shortened: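 Size-exclusion-purified TDP-43-MBP-His (2 μM) was mixed with substoichiometric MBP-TDP-43-GFP-His (1:4–1:5). Condensates were imaged by laser scanning confocal microscopy.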

Imp7 = test: Pull-down from HeLa cytosol, Imp7; format: binding; details: biotinylated peptide, western blot
Procedure, shortened: (§2)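 Biotin-DPR bait (5 μg per 10 μl beads) immobilised overnight with 2 mg/ml ovalbumin. Prey bound in B-buffer with 2 mg/ml BSA, washed without BSA, eluted in 2× SDS loading buffer. Two independent replicates.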

Impβ = test: Pull-down from HeLa cytosol, Impβ; format: binding; details: biotinylated peptide, western blot
Procedure, shortened: as §2

Impα3 [3] = test: Pull-down from HeLa cytosol, Impα3; format: binding; details: biotinylated peptide, western blot
Procedure, shortened: as §2

TNPO1 = target: T1, TNPO1 (Homo sapiens, UniProt Q92973); test: Pull-down from HeLa cytosol, TNPO1; format: binding; details: biotinylated peptide, western blot
T1 sequence (Q92973 1-898): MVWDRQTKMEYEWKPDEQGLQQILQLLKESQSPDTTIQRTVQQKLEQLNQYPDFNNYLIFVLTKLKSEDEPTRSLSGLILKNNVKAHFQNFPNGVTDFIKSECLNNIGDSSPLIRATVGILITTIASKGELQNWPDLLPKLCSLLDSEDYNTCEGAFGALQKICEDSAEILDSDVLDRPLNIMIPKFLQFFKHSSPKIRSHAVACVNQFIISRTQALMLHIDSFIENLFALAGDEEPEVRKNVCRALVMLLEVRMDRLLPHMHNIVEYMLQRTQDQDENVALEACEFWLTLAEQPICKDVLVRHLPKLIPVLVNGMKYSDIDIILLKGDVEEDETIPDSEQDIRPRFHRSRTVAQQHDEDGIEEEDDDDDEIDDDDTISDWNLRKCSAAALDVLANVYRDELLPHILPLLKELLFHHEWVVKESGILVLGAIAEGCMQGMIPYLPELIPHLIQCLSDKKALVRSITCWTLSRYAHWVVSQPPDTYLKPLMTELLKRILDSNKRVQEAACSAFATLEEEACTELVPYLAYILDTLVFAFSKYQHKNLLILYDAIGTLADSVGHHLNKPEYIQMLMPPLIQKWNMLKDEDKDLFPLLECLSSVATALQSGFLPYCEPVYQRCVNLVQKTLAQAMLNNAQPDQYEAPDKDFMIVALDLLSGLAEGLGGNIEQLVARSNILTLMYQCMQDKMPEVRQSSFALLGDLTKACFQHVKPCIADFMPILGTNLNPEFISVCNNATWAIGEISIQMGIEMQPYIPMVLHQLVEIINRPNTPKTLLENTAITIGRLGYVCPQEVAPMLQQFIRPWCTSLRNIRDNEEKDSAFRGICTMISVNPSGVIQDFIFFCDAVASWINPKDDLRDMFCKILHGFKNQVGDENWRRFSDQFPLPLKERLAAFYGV
Procedure, shortened: as §1

TNPO3 = test: Pull-down from HeLa cytosol, TNPO3; format: binding; details: biotinylated peptide, western blot
Procedure, shortened: as §1

Impα3 [4] = test: Pull-down with purified Impα3; format: binding, rat; details: biotinylated peptide, purified Impα3, pH 7.5, 200 mM NaCl
Procedure, shortened: (§3)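 Streptavidin beads were blocked with 20 mg/ml ovalbumin, then loaded overnight with 5 µg biotinylated DPR peptide per reaction. 5 µg purified prey protein was added in 50 mM Tris pH 7.5, 200 mM NaCl, 1 mM MgCl2, 5% glycerol, 2 mM DTT, 2 mg/ml BSA. After washes, bound protein was eluted in SDS loading buffer and analysed by SDS-PAGE with Sypro-Ruby staining. Two independent replicates.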

Impα1 = test: Pull-down with purified Impα1; format: binding; details: biotinylated peptide, purified Impα1, Figure S1E
Procedure, shortened: as §3

[5] = test system: Impβ (His-S-Impβ, in the absence of Impα); test: Sedimentation assay, Impβ alone; format: biochemical
Procedure, shortened: (§4)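 Protein was 1 µM purified NTR alone, or 500 nM Impα with 500 nM Impβ. Samples were centrifuged 15 min at 21,000 g, 4°C. Equal volumes of supernatant and pellet were analysed by SDS-PAGE with Sypro-Ruby stain or western blot.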

CRM1 = test: Sedimentation assay, CRM1; format: biochemical
Procedure, shortened: as §4

[6] = test system: nuclear import of GCR2-GFP2-cNLS in HeLa cells; test: Hormone-induced nuclear import assay, cNLS reporter; format: cell-based; details: 10 µM TMR-GR25, 2 h; three independent experiments, 14-61 cells
Procedure, shortened: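 HeLa cells were passaged at least twice in DMEM with 10% dialyzed FBS and expressed the GCR2-GFP2-MBP-cNLS reporter. They were pre-incubated 2 h with 10 µM TMR-labeled DPR peptide added once to serum-free imaging medium. Import was induced with 5 µM (final) dexamethasone, and spinning-disk live imaging ran 40–50 min at 2.5-min intervals. Only peptide-positive cells were quantified. N/C ratio is given as mean ± SEM of three experiments, with area under the curve compared by unpaired t test.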

[7] = test system: GCR2-GFP2 reporter in HeLa cells; test: Diffusion of reporter without NLS into nucleus; format: cell-based; details: 10 µM TMR-GR25, 2 h; three independent experiments, 43-102 cells
[8] = test system: GCR2-GFP2 reporter in cytoplasm; test: FRAP of cytoplasmic GCR2-GFP2 reporter; format: cell-based; details: 10 µM GR25, 2 h, dexamethasone; 34-38 cells, two independent experiments
GAPDH in HeLa cytosol = test: Sedimentation assay from HeLa cytosol, GAPDH; format: biochemical; details: highest GR/PR concentrations
Impb = details: FRET sensors and bead Halo assays; ref Hayes et al., 2019; cited from earlier work
TNPO1 (TEV-cleaved) = target: T2, TNPO1 (TEV-cleaved) (UniProt Q92973 1-898); test: fluorescence polarisation
T2 sequence (looked up): T1 sequence (Q92973 1-898)

[9] = 10-fold molar excess of TMR-labeled DPR, n = 3
[10] = extremely high concentrations (up to 40x)

Molecule: GST-GR25: recombinant GST fusion of GR25
solubility of GST-GR25 (GST-GR25 / TDP-43; absence of TDP-43): completely soluble | solubility of GST-GR25 (GST-GR25 / TDP-43; presence of cleaved TDP-43): moved efficiently into the pellet fraction

Molecule: TMR-GR25: tetramethylrhodamine (TMR)-labeled GR25 (GRGRGRGRGRGRGRGRGRGRGRGRGRGRGRGRGRGRGRGRGRGRGRGRGR; also: TMR label, position not given here)
oligomer formation of TNPO1 (SDS-resistant) (TNPO1 (His-TNPO1)): oligomer formation | oligomer formation of Impα3 (SDS-resistant) (Impα3 (His-Impα3)): oligomer formation

Molecule: TMR-PR25: tetramethylrhodamine (TMR)-labeled PR25 (PRPRPRPRPRPRPRPRPRPRPRPRPRPRPRPRPRPRPRPRPRPRPRPRPR; also: TMR label, position not given here)
oligomer formation of TNPO1 (SDS-resistant) (TNPO1 (His-TNPO1)): oligomer formation | oligomer formation of Impα3 (SDS-resistant) (Impα3 (His-Impα3)): oligomer formation

Molecule: poly-GP: non-charged DPR species; in the experiments GP25 (GPGPGPGPGPGPGPGPGPGPGPGPGPGPGPGPGPGPGPGPGPGPGPGPGP; not fully specified; also: biotin, position not given here) [reference compound]
oligomer formation of TNPO1 (SDS-resistant) (TNPO1 (His-TNPO1)): not poly-GP | oligomer formation of Impα3 (SDS-resistant) (Impα3 (His-Impα3)): not poly-GP | TDP-43 condensate formation [2]: no effect

More lines, main results first:

binding in pull-down [1]: not to the non-charged control DPR GP25
Molecule: GP25: non-charged control DPR (GPGPGPGPGPGPGPGPGPGPGPGPGPGPGPGPGPGPGPGPGPGPGPGPGP; not fully specified; also: biotin, position not given here)

binding in pull-down (TNPO1): bound preferentially to poly-GR | binding in pull-down (TNPO3): bound preferentially to poly-GR | direct binding in pull-down (Impα3 [4]): preferentially to poly-GR | direct binding in pull-down (Impα1): preferentially to poly-GR
Molecule: poly-GR: arginine-rich dipeptide repeat protein species; in the experiments mostly GR25
binding in pull-down (Imp7): bound equally to both poly-GR and poly-PR | binding in pull-down (Impβ): bound equally to both poly-GR and poly-PR | binding in pull-down (Impα3 [3]): bound equally to both poly-GR and poly-PR | solubility of Impβ [5, 9]: remained mainly soluble | precipitation of Impβ, titration [5, 10]: only partial or no precipitation | solubility of CRM1 (CRM1; [9]): remained mainly soluble | precipitation of CRM1, titration (CRM1; [10]): only partial or no precipitation | oligomer formation of TNPO1 (SDS-resistant) (TNPO1 (His-TNPO1)): SDS-resis-tant oligomers | oligomer formation of Impα3 (SDS-resistant) (Impα3 (His-Impα3)): SDS-resis-tant oligomers | nuclear import of cNLS reporter (N/C ratio) [6]: reduced nuclear import | diffusion of reporter without NLS into nucleus (N/C ratio) [7]: only mildly affected | mobility of GCR2-GFP2 reporter in cytoplasm (FRAP) [8]: unchanged | TDP-43 condensate formation [2]: formation of condensates | precipitation of GAPDH from HeLa cytosol (GAPDH in HeLa cytosol): not precipitated | direct binding to Impb in vitro (Impb): direct binding

Kd (TNPO1 (TEV-cleaved)): ~200 nM
Molecule: {FITC′}-GRGRGRGRGRGRGRGRGRGRGRGRGRGRGRGRGRGRGRGRGRGRGRGRGR [FITC-GR25]

Kd (TNPO1 (TEV-cleaved)): ~200 nM
Molecule: {FITC′}-PRPRPRPRPRPRPRPRPRPRPRPRPRPRPRPRPRPRPRPRPRPRPRPRPR [FITC-PR25]
